Experimental data as given in article PMC8945396 (ACS Nano, 2022).

Assays:
[1] = test system: transgenic tomato leaf cells overexpressing GFP; assay: Transfection of Cy3-labeled pBI221/CPP complexes after spraying; format: in vivo, Solanum lycopersicum; settings: as Cy3-labeled pBI221/CPP complex, N/P ratio = 2.0; 2 h post spraying; n = 15 ROIs
[2] = test system: Arabidopsis thaliana leaf upper epidermal and palisade mesophyll cells; assay: Cell penetration and translocation of TAMRA-labeled CPPs after spraying; format: in vivo; settings: 0.1 μg/mL sprayed; 30, 90, 150 min post spraying; CLSM, n = 8 ROIs
[3] = test system: epidermal cells of tomato leaves; assay: Translocation of TAMRA-labeled CPPs after spraying; format: in vivo, Solanum lycopersicum; settings: compared among BP100, dR9, KH9, KAibA; 30, 90, 150 min; 10 ROIs
In short: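 Tomato (cv. Micro-Tom) grown in soil with vermiculite at 25 °C, 16/8 h light/dark, 80 μmol photons m–2 s–1, 50% RH for 5–8 weeks; plants with 5–6 expanded leaves. Leaves were water-washed and dried 3–4 h, then sprayed with TAMRA-labeled peptides and lidded. Before imaging, leaves were rinsed 5 × 1 mL water. TAMRA fluorescence intensity was read by confocal microscopy, ex/em 555/580 nm.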

[4] = test system: soybean leaf epidermal and palisade mesophyll cells; assay: Translocation of TAMRA-labeled CPPs after spraying; format: in vivo, Glycine max; settings: cv. Enrei; 30, 90, 150 min post spraying; CLSM, 6 ROIs

Q: With “KHKHKHKHKHKHKHKHKHKKLFKKILKYL [KH9-BP100]” as the substance, how does the “transfection efficiency of plasmid DNA molecules after spraying” value [1] read?
A: The value was “higher transfection efficiency”.

Q: Which “penetration efficiency into the palisade mesophyll” value [2] does the source give for d-(RRRRRRRRR) [TAMRA-labeled dR9] here?
A: The value was “higher penetration efficiency into the palisade mesophyll than the other CPPs”.

Q: What about the “translocation efficiency in epidermal cells of tomato leaves” value [3] of the same substance?
A: The value was “greatest translocation efficiency”.

Q: (Lys(Aib)Ala)5 [TAMRA-labeled KAibA] was tested. Which “translocation efficiency into the palisade mesophyll of soybean leaves” value [4] did it give?
A: Its value is “higher translocation efficiency into the palisade mesophyll than the other CPPs”.
